# Laboratory results taken from ChEMBL document CHEMBL1165950, “Design and synthesis of new potent anticancer pyrazoles with high FLT3 kinase inhibitory selectivity” (Bioorg Med Chem, 2010).
# Assays:
# Type in all cases: functional
# [1] = system: SF-268; experiment: Growth inhibition of human SF268 cells after 48 hrs by sulforhodamine B assay; details: SF-268, 48 h
# Procedure, shortened: (§1)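 NCI 60-cell screen, five-dose mode. Cells grown in RPMI 1640 with 5% FBS and 2 mM L-glutamine and plated at 5000-40,000 cells/well according to doubling time. After 24 h preincubation, a Tz plate was TCA-fixed. Five concentrations (10-fold or 1/2 log dilutions) were applied for 48 h at 37 °C. SRB staining read at 515 nm. IC50 taken from [(Ti-Tz)/(C-Tz)]×100 = 50.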
# [2] = system: SK-MEL-5; experiment: Cytotoxicity against human SK-MEL-5 cells assessed as cell growth at 0.001 uM after 48 hrs by sulforhodamine B assay; details: SK-MEL-5, 48 h, read-out: Activity
# [3] = system: SR; experiment: Cytotoxicity against human SR cells assessed as cell growth at 10 uM after 48 hrs by sulforhodamine B assay; details: read-out: Activity
# [4] = system: OVCAR-8; experiment: Cytotoxicity against human OVCAR8 cells assessed as cell growth at 10 uM; details: read-out: Activity
# Procedure, shortened: (§2)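 NCI-60 screen: cells grown in RPMI 1640 with 5% FBS and 2 mM L-glutamine, plated at 5000–40,000 cells/well according to doubling time, and preincubated 24 h at 37 °C, 5% CO2. The single 10 µM dose (DMSO stock) was added, then incubated 48 h. Cells were TCA-fixed and stained with 0.4% SRB, read at 515 nm, and growth % calculated against time-zero and control plates.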
# [5] = system: HOP-62; experiment: Growth inhibition of human HOP62 cells after 48 hrs by sulforhodamine B assay; details: HOP-62, 48 h; procedure, shortened: as §1
# [6] = system: A549; experiment: Cytotoxicity against human A549 cells assessed as cell growth at 1 uM after 48 hrs by sulforhodamine B assay; details: A549, 48 h, read-out: Activity
# Procedure, shortened: (§3)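 NCI-60 five-dose screen. Cells were grown in RPMI 1640 with 5% FBS and 2 mM L-glutamine, plated at 5000–40,000 cells/well and preincubated for 24 h. Time-zero plates were TCA-fixed. DMSO-solubilized drug was added at five concentrations (10-fold or ½-log serial dilutions) for 48 h at 37 °C, 5% CO2. Cells were TCA-fixed, stained with 0.4% SRB and read at 515 nm. Percent growth used time-zero, control and test absorbances.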
# [7] = system: SNB-19; experiment: Cytotoxicity against human SNB19 cells assessed as cell growth at 10 uM after 48 hrs by sulforhodamine B assay; details: SNB-19, 48 h, read-out: Activity
# [8] = system: CCRF-CEM; experiment: Cytotoxicity against human CCRF-CEM cells assessed as cell growth at 0.01 uM after 48 hrs by sulforhodamine B assay; details: read-out: Activity; procedure, shortened: as §3
# [9] = system: COLO 205; experiment: Growth inhibition of human COLO205 cells after 48 hrs by sulforhodamine B assay; details: COLO 205, 48 h
# Procedure, shortened: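 NCI five-dose SRB assay in RPMI 1640 with 5% FBS and 2 mM L-glutamine. Cells were preincubated 24 h, then exposed 48 h at 37 °C to five concentrations (10-fold or half-log serial dilutions from DMSO stocks). TCA fixation, SRB staining, and absorbance at 515 nm followed. IC50 was taken where [(Ti−Tz)/(C−Tz)]×100 = 50, with Tz as time-zero cell density.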
# [10] = system: UACC-257; experiment: Cytotoxicity against human UACC257 cells assessed as cell growth at 0.001 uM after 48 hrs by sulforhodamine B assay; details: UACC-257, 48 h, read-out: Activity
# [11] = system: UACC-62; experiment: Cytotoxicity against human UACC62 cells assessed as cell growth at 0.01 uM after 48 hrs by sulforhodamine B assay; details: UACC-62, 48 h, read-out: Activity
# [12] = system: U-251; experiment: Growth inhibition of human U251 cells after 48 hrs by sulforhodamine B assay; details: U-251, 48 h; procedure, shortened: as §1
# [13] = system: Malme-3M; experiment: Cytotoxicity against human MALME-3M cells assessed as cell growth at 100 nM after 48 hrs by sulforhodamine B assay; details: read-out: Activity
# [14] = system: SF-295; experiment: Cytotoxicity against human SF295 cells assessed as cell growth at 1 uM after 48 hrs by sulforhodamine B assay; details: SF-295, 48 h, read-out: Activity
# [15] = system: OVCAR-8; experiment: Cytotoxicity against human OVCAR8 cells assessed as cell growth at 10 uM after 48 hrs by sulforhodamine B assay; details: OVCAR-8, 48 h, read-out: Activity
# [16] = system: HCC 2998; experiment: Cytotoxicity against human HCC2998 cells assessed as cell growth at 0.01 uM after 48 hrs by sulforhodamine B assay; details: HCC 2998, 48 h, read-out: Activity
# [17] = system: U-251; experiment: Cytotoxicity against human U251 cells assessed as cell growth at 0.01 uM after 48 hrs by sulforhodamine B assay; details: U-251, 48 h, read-out: Activity
# [18] = system: RXF 393; experiment: Cytotoxicity against human RXF393 cells assessed as cell growth at 0.01 uM after 48 hrs by sulforhodamine B assay; details: RXF 393, 48 h, read-out: Activity
# [19] = system: K562; experiment: Cytotoxicity against human K562 cells assessed as cell growth at 10 uM; details: read-out: Activity
# Procedure, shortened: (§4)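 Single-dose NCI-60 screen at 10 µM. Cells were grown in RPMI 1640 with 5% FBS and 2 mM L-glutamine, then treated for 48 h at 37 °C. Protein was measured by SRB staining with absorbance at 515 nm. Percentage growth was recorded, and inhibition percentage was calculated as 100 minus growth percentage.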
# [20] = system: A498; experiment: Cytotoxicity against human A498 cells assessed as cell growth at 100 nM after 48 hrs by sulforhodamine B assay; details: A498, 48 h, read-out: Activity; procedure, shortened: as §3
# [21] = system: OVCAR-5; experiment: Cytotoxicity against human OVCAR5 cells assessed as cell growth at 0.001 uM after 48 hrs by sulforhodamine B assay; details: OVCAR-5, 48 h, read-out: Activity
# [22] = system: 786-0; experiment: Cytotoxicity against human 786-0 cells assessed as cell growth at 10 uM; details: read-out: Activity; procedure, shortened: as §4
# [23] = system: SNB-75; experiment: Cytotoxicity against human SNB75 cells assessed as cell growth at 0.001 uM after 48 hrs by sulforhodamine B assay; details: SNB-75, 48 h, read-out: Activity
# [24] = system: HCT-116; experiment: Cytotoxicity against human HCT116 cells assessed as cell growth at 0.01 uM after 48 hrs by sulforhodamine B assay; details: HCT-116, 48 h, read-out: Activity
# [25] = system: SK-OV-3; experiment: Growth inhibition of human SKOV3 cells after 48 hrs by sulforhodamine B assay; details: SK-OV-3, 48 h; procedure, shortened: as §1
# [26] = system: COLO 205; experiment: Cytotoxicity against human COLO205 cells assessed as cell growth at 0.001 uM after 48 hrs by sulforhodamine B assay; details: COLO 205, 48 h, read-out: Activity; procedure, shortened: as §3
# [27] = system: NCI/ADR-RES; experiment: Cytotoxicity against human NCI/ADR-RES cells assessed as cell growth at 10 uM; details: read-out: Activity; procedure, shortened: as §2
# [28] = read-out: LC50 (the source's name)
smiles,measurement,setting,value
COc1cc(C)cc(-c2c(-c3ccnc(-c4ccc(N(C)C)cc4)c3)cnn2CC#N)c1,GI50,[1],0.302 µM
same,TGI,[1],> 100 µM
same,CC50,[1]; [28],> 100 µM
same,growth at 0.001 µM,[2],95%
same,growth at 10 µM,[3],-38%
same,growth at 10 µM,[4],25.4%
same,GI50,[5],0.263 µM
same,LC50 (50% lethal concentration),[5],> 100 µM
same,TGI,[5],> 100 µM
same,growth at 1 µM,[6],5%
same,growth at 10 µM,[7],35%
same,growth at 0.01 µM,[8],73%
same,GI50,[9],0.22 µM
same,TGI,[9],> 100 µM
same,CC50,[9]; [28],> 100 µM
same,growth at 0.001 µM,[10],89%
same,growth at 0.01 µM,[11],38%
same,GI50,[12],0.178 µM
same,TGI,[12],> 100 µM
same,CC50,[12]; [28],> 100 µM
same,growth at 0.1 µM,[13],49%
same,growth at 1 µM,[14],-27%
same,growth at 10 µM,[15],8%
same,growth at 0.01 µM,[16],30%
same,growth at 0.01 µM,[17],41%
same,growth at 0.01 µM,[18],84%
same,growth at 10 µM,[19],9.74%
same,growth at 0.1 µM,[20],10%
same,growth at 0.001 µM,[21],90%
same,growth at 10 µM,[22],-1.5%
same,growth at 0.001 µM,[23],88%
same,growth at 0.01 µM,[24],44%
same,GI50,[25],0.504 µM
same,TGI,[25],> 100 µM
same,CC50,[25]; [28],> 100 µM
same,growth at 0.001 µM,[26],98%
same,growth at 10 µM,[27],-15.4%
